Here are results for 7 compounds from ChEMBL document CHEMBL1141111, “Synthesis and biological evaluation of spin-labeled alkylphospholipid analogs” (J Med Chem, 2005).

The test system of assay [1] is MCF7. Briefly: Inhibitory concentration against MCF-7 cells gwoth. Format: functional, cell-based, Homo sapiens. A digest of the protocol: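 MCF7 cells were grown in RPMI-1640 with L-glutamine and 10% heat-inactivated FCS, then seeded at 2 × 10^4 per well the day before treatment. Free or liposomal compound (APL/Ch/DCP 10:10:2, 200 nm extruded LUVs) was serially diluted 200–6.25 µM and applied for 24 h in triplicate. MTT (0.5 mg/mL) was added for 4 h, and formazan was dissolved in DMSO and read at 540 nm. IC50 comes from growth-inhibition curves versus untreated cells, mean ± SD of ≥3 independent experiments.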

Assay [2] is filed under the species Homo sapiens. Briefly: Hemolytic effect (30 uM) on human erythrocytes upon incubation with liposomes for 30 min in pH 7.5. Format: functional. A digest of the protocol:
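Washed erythrocytes from a healthy donor's EDTA blood, stored at 4 °C and used within 48 h. About 8.59 × 10^7 cells in 1 mL PBS (pH 7.5) with 5.5 mM glucose solution. Extruded LUVET (SL-APL/cholesterol/dicetyl phosphate 10:10:2), 30 nmol lipid, shaken 30 min at room temperature. Supernatant read with Drabkin's reagent at 540 nm, as % of Triton X-100 lysis, in triplicate.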

Assay [3] in a line: (§1) Hemolytic effect (100 uM) on human erythrocytes. Format: functional. A digest of the protocol: (§2)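 Blood from a healthy donor was collected in EDTA, the plasma removed, and the cells washed in PBS. Each 1 mL sample held 8.59 × 10^7 erythrocytes in PBS (pH 7.5) with 100 µL of 5.5 mM glucose, plus free lipid (30 nmol) or liposomes (30 or 100 nmol). Samples were shaken 30 min at room temperature and spun at 840g. The supernatant was read with Drabkin's reagent at 540 nm. Results are % of Triton X-100 total lysis, in triplicate.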

Assay [4] in a line: (§3) Hemolytic effect (30 uM) on human erythrocytes upon incubation with lipid for 30 min in pH 7.5. Format: functional. Summed up:
as §2

Assay [5] is filed under the species Homo sapiens. The assay is described as §1. Format: functional. Summed up: as §2
For assay [6], the species on record is Homo sapiens. Described as §3. Format: functional. Summed up:
as §2

The structures appear in SMILES notation.

In general, IC50 refers to the concentration needed to halve the response being measured. A low value points to inhibition by little substance. In assay [1] (mcf7), `CCCCC1(CCCCCCCCCCCCCOP(=O)([O-])OC2CC[N+](C)(C)CC2)OCC(C)(C)N1[O]` (stereo not drawn) registered an IC50 of 56.4 µM. The Hemolysis in assay [2] turned out to be 3.2%; in assay [3], 5.3%; in assay [4], 16.1%.

Consider `CCCCCCC1(CCCCCCCCCCCOP(=O)([O-])OC2CC[N+](C)(C)CC2)OCC(C)(C)N1[O]` (stereo not drawn), for which the values for the Hemolysis in assay [2], in assay [5] and in assay [6] were 4.1%, 5.7% and 18.3%, respectively.

Consider `CCCCCCC1(CCCCCCCCCCCOP(=O)([O-])OCC[N+](C)(C)C)OCC(C)(C)N1[O]` (stereo not drawn), for which the Hemolysis turned out to be 4.9% in assay [2], 20.3% in assay [5] and 98.3% in assay [6].

Consider `CCCCCCCCCCCCCC1(CCCCOP(=O)([O-])OC2CC[N+](C)(C)CC2)OCC(C)(C)N1[O]` (stereo not drawn), for which the Hemolysis in assay [2] is 6.6%; in assay [5], 17.9%; in assay [6] it was 99%.

For the compound `CCCCCCCCC1(CCCCCCCCCOP(=O)([O-])OC2CC[N+](C)(C)CC2)OCC(C)(C)N1[O]` (stereo not drawn), the Hemolysis amounted to 3.7% in assay [2], 5.9% in assay [5] and 34.6% in assay [6].

`CCCCCCCCCCCC1(CCCCCCOP(=O)([O-])OC2CC[N+](C)(C)CC2)OCC(C)(C)N1[O]` (stereo not drawn): the Hemolysis in assay [2] was 4.4%; in assay [5] it was 6.7%; in assay [6], 95.2%.

In the case of `CCCCCCCCCCCCCCCCCCOP(=O)([O-])OC1CC[N+](C)(C)CC1` [PERIFOSINE], in assay [1] (Homo sapiens, MCF7), 75.8 µM corresponded to half-maximal inhibition (IC50). Moreover, the Hemolysis in assay [2] stood at 3.2%; in assay [3] it was 93.5%; in assay [4], 98.1%.
